Measured values taken from ChEMBL document CHEMBL4130382, “Novel unsaturated glycyrrhetic acids derivatives: Design, synthesis and anti-inflammatory activity” (Eur J Med Chem, 2017).
The source made the active and inactive calls. No cut-off for these calls is given here.

Tests used:
[1] = Cytotoxicity against mouse RAW264.7 cells assessed as cell viability at 40 uM after 24 hrs by MTT assay (reference value: 100%); format: cell-based; settings: read-out: Activity
Summary of the method: (§1)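 RAW264.7 cells seeded at 6×10^3 cells/well and cultured 24 h. Compounds diluted in DMEM for 24 h exposure. MTT 0.5 mg/mL added for 4 h, formazan dissolved in DMSO, OD read at 570 nm. Viability given as % of medium-only blank. Three independent experiments.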

[2] = test system: RAW264.7; assay: Antiinflammatory activity in mouse RAW264.7 cells assessed as inhibition of LPS-stimulated IL-6 production preincubated for 2 hrs followed by LPS stimulaton measured after 24 hrs by ELISA; format: functional, cell-based
Summary of the method: (§2)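 Cells at 7×10^4/well cultured 24 h, then pretreated 2 h with 10–40 µM compound. LPS 1 µg/mL added for 24 h. IL-6 and TNF-α measured in supernatant by mouse ELISA kits.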

[3] = test system: RAW264.7; assay: Antiinflammatory activity in mouse RAW264.7 cells assessed as inhibition of LPS-induced NO production by measuring nitrite level at 40 uM pretreated for 2 hrs followed by LPS challenge measured after 24 hrs by Griess assay relative to control; format: functional
Summary of the method: (§3)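 RAW264.7 cells grown in DMEM with 10% FBS plus penicillin/streptomycin at 37 °C and 5% CO2. Seeded at 1×10^5 cells/well and cultured 20 h. Pretreated 2 h with compounds in serum-free medium, then LPS 1 µg/mL for 24 h. Nitrite read with Griess reagent at 540 nm. Inhibition = (LPS-only − treated)/(LPS-only − medium blank) × 100%. Mean ± SD, n = 3.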

[4] = test system: RAW264.7; assay: Antiinflammatory activity in mouse RAW264.7 cells assessed as inhibition of LPS-stimulated TNF-alpha production preincubated for 2 hrs followed by LPS stimulaton measured after 24 hrs by ELISA; format: functional, cell-based; summary of the method: as §2
[5] = test system: RAW264.7; assay: Antiinflammatory activity in mouse RAW264.7 cells assessed as inhibition of LPS-induced NO production by measuring nitrite level at 20 uM pretreated for 2 hrs followed by LPS challenge measured after 24 hrs by Griess assay; format: functional, cell-based; summary of the method: as §3
[6] = Cytotoxicity against mouse RAW264.7 cells assessed as cell viability at 20 uM after 24 hrs by MTT assay (reference value: 100%); format: cell-based; settings: read-out: Activity; summary of the method: as §1
[7] = test system: RAW264.7; assay: Antiinflammatory activity in mouse RAW264.7 cells assessed as inhibition of LPS-stimulated iNOS production at 40 uM preincubated with compound followed by LPS stimulation measured after 24 hrs by Western blot relative to control; format: functional
Summary of the method: (§4)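 Cells at 2×10^6/well cultured 24 h. Medium replaced with fresh medium containing 10–40 µM compound, or Bay 11-7082 20 µM as NF-κB inhibitor control, plus LPS 1 µg/mL for 24 h. Lysates in IP buffer with 1 mM PMSF; protein by BCA. Equal protein run on 12.5% SDS-PAGE, PVDF, ECL detection for iNOS and COX-2. Mean ± SD, n = 3.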

[8] = target: Transcription factor p65 (Mus musculus) (UniProt Q04207); assay: Inhibition of LPS-induced NFkappaB p65 phosphorylation in mouse RAW264.7 cells preincubated with compound followed by LPS stimulation measured after 30 mins by Western blot; format: cell-based
Chain of Transcription factor p65 (Mus musculus) (Q04207 whole entry): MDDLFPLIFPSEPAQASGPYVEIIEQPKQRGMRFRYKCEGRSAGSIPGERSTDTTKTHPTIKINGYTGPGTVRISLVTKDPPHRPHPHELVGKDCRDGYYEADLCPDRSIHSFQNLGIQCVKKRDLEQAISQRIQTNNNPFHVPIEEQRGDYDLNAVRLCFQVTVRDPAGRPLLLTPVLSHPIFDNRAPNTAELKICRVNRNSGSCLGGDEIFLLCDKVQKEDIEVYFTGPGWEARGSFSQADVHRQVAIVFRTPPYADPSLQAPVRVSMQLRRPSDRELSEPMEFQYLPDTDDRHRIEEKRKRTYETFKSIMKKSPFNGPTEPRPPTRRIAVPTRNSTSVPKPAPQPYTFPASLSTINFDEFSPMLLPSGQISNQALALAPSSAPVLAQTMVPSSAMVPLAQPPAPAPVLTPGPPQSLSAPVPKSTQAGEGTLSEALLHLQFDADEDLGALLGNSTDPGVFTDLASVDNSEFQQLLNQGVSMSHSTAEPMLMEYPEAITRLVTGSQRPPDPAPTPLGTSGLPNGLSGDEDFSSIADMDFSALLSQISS
Summary of the method: (§5)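 Cells at 2×10^6/well cultured 24 h, then given 10–40 µM compound with LPS 1 µg/mL for 30 min; Bay 11-7082 20 µM as control. Lysates in IP buffer with PMSF; equal protein on 12.5% SDS-PAGE, PVDF. Blocked in 5% milk/TBST, primary antibodies to phospho and total JNK, ERK1/2, p38, IκB and p65 at 1:1000 overnight at 4 °C, ECL detection. Mean ± SD, n = 3.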

[9] = target: Transcription factor p65 (Mus musculus) (UniProt Q04207); assay: Inhibition of LPS-induced NFkappaB p65 nuclear translocation in mouse RAW264.7 cells at 20 to 40 uM preincubated for 1 hr followed by LPS stimulation measured after 3 hrs by DAPI staining-based immunofluorescence assay; format: cell-based
Summary of the method: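 Cells at 7×10^4/well cultured 24 h, pretreated with 20 or 40 µM compound, then LPS 1 µg/mL for 3 h. Fixed in 4% formaldehyde, permeabilized with 0.3% Triton X-100, blocked with 5% BSA. Stained overnight with anti-p65, then Alexa Fluor 488 anti-rabbit; nuclei counterstained with DAPI and imaged.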

[10] = test system: RAW264.7; assay: Antiinflammatory activity in mouse RAW264.7 cells assessed as inhibition of LPS-stimulated COX-2 production at 40 uM preincubated with compound followed by LPS stimulation measured after 24 hrs by Western blot relative to control; format: functional; summary of the method: as §4
[11] = target: MAP kinase p38 (Mus musculus) (UniProt P47811+O08911+Q9WUI1+Q9Z1B7); assay: Inhibition of LPS-induced p38 MAPK phosphorylation in mouse RAW264.7 cells at 10 to 40 uM preincubated with compound followed by LPS stimulation measured after 30 mins by Western blot; format: cell-based; summary of the method: as §5
[12] = test system: RAW264.7; assay: Antiinflammatory activity in mouse RAW264.7 cells assessed as inhibition of LPS-stimulated COX-2 production preincubated with compound followed by LPS stimulation measured after 24 hrs by Western blot; format: functional, cell-based; summary of the method: as §4
[13] = test system: RAW264.7; assay: Antiinflammatory activity in mouse RAW264.7 cells assessed as inhibition of LPS-stimulated iNOS production preincubated with compound followed by LPS stimulation measured after 24 hrs by Western blot; format: functional, cell-based; summary of the method: as §4
[14] = test system: RAW264.7; assay: Inhibition of LPS-induced JNK phosphorylation in mouse RAW264.7 cells at 10 to 40 uM preincubated with compound followed by LPS stimulation measured after 30 mins by Western blot; format: cell-based; summary of the method: as §5
[15] = test system: RAW264.7; assay: Inhibition of LPS-induced ERK phosphorylation in mouse RAW264.7 cells at 40 uM preincubated with compound followed by LPS stimulation measured after 30 mins by Western blot; format: cell-based; summary of the method: as §5

SMILES | viability at 24 h, 40 µM [1] | inhibition [5] | inhibition [3] | viability at 24 h, 20 µM [6] | other results
CCN1CCN(C(=O)/C=C/[C@@]2(C)CC[C@]3(C)CC[C@]4(C)C(=CC(=O)[C@@H]5[C@@]6(C)CC[C@H](O)C(C)(C)[C@@H]6CC[C@]54C)[C@@H]3C2)CC1 | 98.4% | – | – | – | IC50 [2]: 15.5 µM; inhibition [2]: Dose-dependent effect; inhibition at 40 µM [3]: > 70%; inhibition [4]: Dose-dependent effect
CC1(C)[C@@H](O)CC[C@]2(C)[C@H]3C(=O)C=C4[C@@H]5C[C@@](C)(/C=C/C(=O)O)CC[C@]5(C)CC[C@@]4(C)[C@]3(C)CC[C@@H]12 | 99.2% | Active | Active | – | –
CC(O)CNC(=O)/C=C/[C@@]1(C)CC[C@]2(C)CC[C@]3(C)C(=CC(=O)[C@@H]4[C@@]5(C)CC[C@H](O)C(C)(C)[C@@H]5CC[C@]43C)[C@@H]2C1 (stereo not given in full) | – | Active | Active | 91.4% | –
CC1(C)[C@@H](O)CC[C@]2(C)[C@H]3C(=O)C=C4[C@@H]5C[C@@](C)(/C=C/C(=O)NCCCN6CCOCC6)CC[C@]5(C)CC[C@@]4(C)[C@]3(C)CC[C@@H]12 | 99.8% | Active | Active | – | –
CC1(C)[C@@H](O)CC[C@]2(C)[C@H]3C(=O)C=C4[C@@H]5C[C@@](C)(/C=C/C(=O)NNc6ccccc6)CC[C@]5(C)CC[C@@]4(C)[C@]3(C)CC[C@@H]12 | – | inactive | inactive | 94.8% | –
CC1(C)[C@@H](O)CC[C@]2(C)[C@H]3C(=O)C=C4[C@@H]5C[C@@](C)(/C=C/C(=O)NCCO)CC[C@]5(C)CC[C@@]4(C)[C@]3(C)CC[C@@H]12 | – | Active | Active | 93.6% | –
CC1(C)[C@@H](O)CC[C@]2(C)[C@H]3C(=O)C=C4[C@@H]5C[C@@](C)(/C=C/C(=O)NCCCCl)CC[C@]5(C)CC[C@@]4(C)[C@]3(C)CC[C@@H]12 | 95% | – | – | – | –
CC1(C)[C@@H](O)CC[C@]2(C)[C@H]3C(=O)C=C4[C@@H]5C[C@@](C)(/C=C/C(=O)N6CCOCC6)CC[C@]5(C)CC[C@@]4(C)[C@]3(C)CC[C@@H]12 | 97.5% | inactive | inactive | – | –
Cc1cccc(NC(=O)/C=C/[C@@]2(C)CC[C@]3(C)CC[C@]4(C)C(=CC(=O)[C@@H]5[C@@]6(C)CC[C@H](O)C(C)(C)[C@@H]6CC[C@]54C)[C@@H]3C2)c1 | 99.3% | inactive | inactive | – | –
CC(C)N(C(=O)/C=C/[C@@]1(C)CC[C@]2(C)CC[C@]3(C)C(=CC(=O)[C@@H]4[C@@]5(C)CC[C@H](O)C(C)(C)[C@@H]5CC[C@]43C)[C@@H]2C1)C(C)C | – | Active | – | 95.8% | –
CCNC(=O)/C=C/[C@@]1(C)CC[C@]2(C)CC[C@]3(C)C(=CC(=O)[C@@H]4[C@@]5(C)CC[C@H](O)C(C)(C)[C@@H]5CC[C@]43C)[C@@H]2C1 | 92% | Active | Active | – | –
CCOC(=O)/C=C/[C@@]1(C)CC[C@]2(C)CC[C@]3(C)C(=CC(=O)[C@@H]4[C@@]5(C)CC[C@H](OC(C)=O)C(C)(C)[C@@H]5CC[C@]43C)[C@@H]2C1 | – | – | – | 94.3% | –
CN(C)C(=O)/C=C/[C@@]1(C)CC[C@]2(C)CC[C@]3(C)C(=CC(=O)[C@@H]4[C@@]5(C)CC[C@H](O)C(C)(C)[C@@H]5CC[C@]43C)[C@@H]2C1 | 99.5% | Active | Active | – | –
CC1(C)[C@@H](O)CC[C@]2(C)[C@H]3C(=O)C=C4[C@@H]5C[C@@](C)(/C=C/C(=O)NNC(N)=O)CC[C@]5(C)CC[C@@]4(C)[C@]3(C)CC[C@@H]12 | – | – | – | 96.7% | –
CC1(C)[C@@H](O)CC[C@]2(C)[C@H]3C(=O)C=C4[C@@H]5C[C@@](C)(C(=O)O)CC[C@]5(C)CC[C@@]4(C)[C@]3(C)CC[C@@H]12 [ENOXOLONE] | 102% | Active | Active | – | –
CNC(=O)/C=C/[C@@]1(C)CC[C@]2(C)CC[C@]3(C)C(=CC(=O)[C@@H]4[C@@]5(C)CC[C@H](O)C(C)(C)[C@@H]5CC[C@]43C)[C@@H]2C1 | 100% | Active | Active | – | –
CC(C)NC(=O)/C=C/[C@@]1(C)CC[C@]2(C)CC[C@]3(C)C(=CC(=O)[C@@H]4[C@@]5(C)CC[C@H](O)C(C)(C)[C@@H]5CC[C@]43C)[C@@H]2C1 | 97.6% | Active | – | – | –
CC(=O)O[C@H]1CC[C@]2(C)[C@H]3C(=O)C=C4[C@@H]5C[C@@](C)(/C=C/C(=O)OCc6ccccc6)CC[C@]5(C)CC[C@@]4(C)[C@]3(C)CC[C@H]2C1(C)C | – | inactive | inactive | 96.9% | –
CN1CCN(C(=O)/C=C/[C@@]2(C)CC[C@]3(C)CC[C@]4(C)C(=CC(=O)[C@@H]5[C@@]6(C)CC[C@H](O)C(C)(C)[C@@H]6CC[C@]54C)[C@@H]3C2)CC1 | 96.6% | – | – | – | inhibition at 40 µM [7]: 76.9%; inhibition [8]: Dose-dependent effect; inhibition [9]: Active; inhibition at 40 µM [10]: 55.6%; inhibition [11]: inactive; inhibition [12]: Dose-dependent effect; IC50 [2]: 13.3 µM; inhibition [2]: Dose-dependent effect; inhibition at 40 µM [3]: > 70%; inhibition [13]: Dose-dependent effect; inhibition [4]: Dose-dependent effect; inhibition [14]: inactive; inhibition [15]: Active
CC1(C)[C@@H](O)CC[C@]2(C)[C@H]3C(=O)C=C4[C@@H]5C[C@@](C)(/C=C/C(=O)NCCc6ccccc6)CC[C@]5(C)CC[C@@]4(C)[C@]3(C)CC[C@@H]12 | – | inactive | inactive | 93% | –
